According to the array DNA melting data of Ke et al. (doi:10.1101/2024.01.08.574731):

Key:
[1] = melting temperature; fluorescence melt of hairpins on a sequencing array, two-state fit, raised by 9.35 °C to match UV melts; conditions: sodium 0.088 M
In short: (§1)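 On a sequenced MiSeq flow cell, library hairpins with annealed Cy3 and quencher oligos were imaged for Cy3 fluorescence in 2.5 °C steps up to 60 °C, in 50 mM Na-HEPES pH 8.0, 25 mM NaCl. Normalisation used pre-quench Cy3 and control constructs. Bootstrapped two-state fits gave melting temperature and folding enthalpy, combined by inverse variance across four replicates and with fitted temperatures raised by 9.35 °C to match UV melts.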

[2] = folding enthalpy; higher = less favourable; fluorescence melt of hairpins on a sequencing array, two-state fit; conditions: sodium 0.088 M
In short: as §1

Sequence | Tm [1] [°C] | folding enthalpy [2] [kcal/mol]
GATCAACTACTTGATC ((((((....)))))) | 41.8 | -32.5
GCTAAGCGAAAGCGTAGC ((((.((....)).)))) | 61.5 | -20.3
GCCGTCGAAAGACGTGGC ((((((....)))..))) | 58.8 | -14.1
GGACCAGGAAACTGGTCC (((((((....))))))) | 68.1 | -32.4
GCTTGCGAAAGCACAGC ((((((....))).))) | 50.5 | -20.1
GCTTGCGAAAGCATCAGC ((((((....)))..))) | 37.1 | -11.8
GCTCACGGAAACACGAGC ((((..(....)..)))) | 34 | -25.8
GTCGATGGAAACATTGAC (((.(((....))).))) | 48.3 | -36.2
GCGACCGGAAACGGCCGC (((.(((....))).))) | 65.1 | -25.9
GATCCACCACTGGATC ((((((....)))))) | 49.4 | -36.9
TCATCGAAAGATGA (((((....))))) | 49.7 | -22.9
GTTATCGGAAACGATGAC ((.((((....)))).)) | 47.1 | -25.2
GAGCGCGGAAACACGCTC (((((.(....).))))) | 56.2 | -41.1
GATCCTGGGCAGGATC ((((((....)))))) | 54.2 | -35.7
GTTTCGCGAAAGCGGAAC (((.(((....))).))) | 59.2 | -23.4
GGAATCACGAAAGTGTCC (((..(((....)))))) | 30.5 | -11.5
GCGCCGCGAAAGCAACGC (((..((....))..))) | 51.1 | -18.1
GCACACGGAAACGCGTGC ((((.((....)).)))) | 57 | -47.3
GAGGAGCCGAAAGGCCTC (((..(((....)))))) | 41.9 | -11.5
CGACCGGAAACGGGTCG ((((((....))).))) | 56.9 | -32.4
GATCAGTCAGCTGATC ((((((....)))))) | 51.3 | -40.9
CGTTCGGAAACGAGTACG ((((((....)))..))) | 35.9 | -18.8
GAGACCGAAAGGTGGCTC ((((((....)))..))) | 43.4 | -19.2

Sequence | Tm [1] [°C] | folding enthalpy [2] [kcal/mol]
GATCTCCGAAGAGATC ((((((....)))))) | 54 | -40.6
GGCCGCGAAAGCGGAGCC ((((((....)))..))) | 53.9 | -13.4
ACTGGGAAACCAGT (((((....))))) | 47.6 | -15.9
GTCAATGGAAACGTTGAC (((((.(....).))))) | 48.1 | -31.2
GCTCCACGAAAGTGTAGC (((.(((....))).))) | 49.2 | -28.9
GGTTGGCGAAAGCCACC (((.(((....)))))) | 57.7 | -16.5
GCTGCGCGAAAGCTCTGC ((.(.((....)).).)) | 42.3 | -18.2
GCGGTCGGAAACGATCGC (((.(((....))).))) | 67.3 | -34.8
GATCACTGTAGTGATC ((((((....)))))) | 60.6 | -39.7
GCACGTCGAAAGACTTGC (((.(((....))).))) | 51.1 | -40.6
GTCTCGGGAAACCGGGAC (((.(((....))).))) | 55.3 | -38.4
GATCTGCGAACAGATC ((((((....)))))) | 49.4 | -33.5
GAAATAGGAAACTATTTC (((((((....))))))) | 46.4 | -44.1
GATGCAGGAAACTGCACC (.(((((....))))).) | 40.5 | -12.7
GCGACGATCGC ((((...)))) | 42.4 | -13.6
ACCAGGAAACTGGT (((((....))))) | 49.2 | -21.4
GTACACGAAAGTGTTTAC ((((((....)))..))) | 29 | -9.29
GATCCTGCTAAGGATC ((((((....)))))) | 63.2 | -46.2
GGCGCCCCGAAAGGGGCC (((..(((....)))))) | 58.6 | -7.09
GCCAAACGAAAGTTCGGC (((.(((....))).))) | 51.3 | -36.8
GATCATAAAGATGATC ((((((....)))))) | 40 | -24.4
GATCTTGTTAAGATC ((((((...)))))) | 45.8 | -30.1
GATCTGGACACAGATC ((((((....)))))) | 58.5 | -38.8

Sequence | Tm [1] [°C] | folding enthalpy [2] [kcal/mol]
GATCAAACGCTTGATC ((((((....)))))) | 41.5 | -29.5
GCGCCGCGAAAGCGTAGC ((..(((....)))..)) | 59.1 | -13.5
GCACAACGAAAGTTTTGC (((.(((....))).))) | 46.9 | -37.7
GCCTTACGAAAGTATGGC (((.(((....))).))) | 55.6 | -41
GAACCGGGAAACCGGTCC (.(((((....))))).) | 41.2 | -11.6
GATCCGAGGGCGGATC ((((((....)))))) | 55.3 | -31.5
GGCAAAGGAAACTTTGCC (((((((....))))))) | 62.7 | -40.7
GGGAACACGAAAGTGCCC (((..(((....)))))) | 45 | -19.8
GGTGGCGAAAGCCTTACC ((((((....)))..))) | 40.2 | -14
GCAAGAGGAAACTCTTAC (.(((((....))))).) | 28 | -14.6
GGATCGGGAAACCAATCC ((((.((....)).)))) | 38.2 | -29.6
GTCATTCGAAAGAACGAC (((.(((....))).))) | 41.1 | -31
GTGGGTGGAAACACCCGC (.(((((....))))).) | 63.3 | -22.7
GCACGCGAAAGCGAATGC ((((((....)))..))) | 49.2 | -18.6
GCTGCGCGAAAGCGTGGC ((..(((....)))..)) | 65.9 | -24.3
GTACCTGGAAACAGGTAC (((((((....))))))) | 61.9 | -41.8
GCTCAGCGAAAGCAGTGC ((.(.((....)).).)) | 44.4 | -13.2
GATCCTCTAAGGATC ((((((...)))))) | 54.3 | -33.3
GATCTCGTTGAGATC ((((((...)))))) | 54.9 | -37.8
GGGACCGAAAGGTGCCCC ((((((....)))..))) | 57.6 | -13.5
GATCATTACGATGATC ((((((....)))))) | 48.5 | -34.9
GCATGGGGAAACTCGTGC (((.(.(....).).))) | 41 | -26.2
GTGCAAACGAAAGTTCAC (((..(((....)))))) | 33.2 | -7.78

Sequence | Tm [1] [°C] | folding enthalpy [2] [kcal/mol]
GGATCCGAAAGGAAGTCC ((((((....)))..))) | 29.5 | -10.1
GATCGGTAGGCCGATC ((((((....)))))) | 57.9 | -40.5
GCTAGGGGAAACTCTGGC ((.((.(....).)).)) | 32.9 | -23.9
GTAAAGCGAAAGCTATAC (((.(((....))).))) | 41.3 | -15.6
GGAGACGAAAGTCGTCC ((((((....))).))) | 49.5 | -14.3
GATGTTGGAAACAACATC (((((((....))))))) | 58.4 | -44.6
CGAGACGGAAACGTTTCG (((.(((....))).))) | 49.6 | -41.5
GATCAGACATCTGATC ((((((....)))))) | 48.2 | -39.6
GTCAGAACGAAAGTTGAC (((..(((....)))))) | 36.9 | -21.5
GCCATCGGAAACGGTGGC ((((.((....)).)))) | 59.3 | -46.7
GGGAGCGGAAACGTTCCC ((((.((....)).)))) | 55.5 | -48.9
GGAAGCGAAAGCTTATCC ((((((....)))..))) | 34.6 | -9.74
GTGAACGAAAGTTCCCAC ((((((....)))..))) | 29.7 | -10.9
GTTGGCCGAAAGGCAAAC (((.(((....))).))) | 56.8 | -21.8
GGCATCGGAAACAACGCC (((.(.(....).).))) | 27.4 | -9.26
GATCTGTTCCCAGATC ((((((....)))))) | 48.6 | -33.7
GACGGGGGAAACCCCGCC (.(((((....))))).) | 50.5 | -12.5
GCTTGCGAAAGCATAAGC ((((((....)))..))) | 47.9 | -19.4
GGCGCCGAAAGGCGGGCC ((((((....)))..))) | 60.4 | -9.79
GGCAATGGAAACATCGCC (((.(((....))).))) | 45.5 | -34.7
GCCACCGAAAGGTTTGGC ((((((....)))..))) | 48.7 | -26.6
GGGAACGAAAGTTCACCC ((((((....)))..))) | 51.6 | -20.7
CGGTCACGGAAACGTCCG (((..(((....)))))) | 38.7 | -10.3
